In ChEMBL document CHEMBL5532647, “Design, synthesis, ADME and biological evaluation of benzylpiperidine and benzylpiperazine derivatives as novel reversible monoacylglycerol lipase (MAGL) inhibitors” (Eur J Med Chem, 2024):
≈ marks a conversion by molar mass, not a printed value. Calls of active or inactive are those of the source. No cut-off for these calls is given here.

Key:
[1] = biological target: T1, Monoglyceride lipase (Homo sapiens) (UniProt Q99685); experiment: Reversible inhibition of human recombinant MAGL using 4-nitrophenylacetate as substrate at 8 nM incubated for 15 mins by microplate reader analysis
T1 sequence (whole entry): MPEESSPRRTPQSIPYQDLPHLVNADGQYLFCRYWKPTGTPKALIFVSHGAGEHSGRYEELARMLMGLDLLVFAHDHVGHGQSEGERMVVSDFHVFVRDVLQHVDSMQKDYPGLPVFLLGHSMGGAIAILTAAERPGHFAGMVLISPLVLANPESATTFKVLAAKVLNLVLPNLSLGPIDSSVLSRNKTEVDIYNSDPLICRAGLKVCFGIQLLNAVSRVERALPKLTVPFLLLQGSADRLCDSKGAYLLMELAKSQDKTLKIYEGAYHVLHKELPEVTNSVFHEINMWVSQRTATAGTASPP
In short: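 Human recombinant MAGL (880 ng in Tris buffer, pH 7.2) incubated 60 min at room temperature with compound at 320 nM in the mixture, then diluted 40-fold in buffer. After 15 min, reaction started with 4-NPA 500 μM (stock added). Activity read at 405 nm after 30 min. Undiluted comparison run at 320 nM and 8 nM.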

[2] = biological target: T2, Monoacylglycerol lipase ABHD6 (Homo sapiens) (UniProt Q9BV23); experiment: Inhibition of human ABHD6 transfected in HEK293 cells at 10 uM preincubated with compound for 30 mins followed by 2-OG addition and measured after 5 mins by liquid scintillation spectroscopy; format: cell-based; details: time 35.0 min
T2 sequence (whole entry): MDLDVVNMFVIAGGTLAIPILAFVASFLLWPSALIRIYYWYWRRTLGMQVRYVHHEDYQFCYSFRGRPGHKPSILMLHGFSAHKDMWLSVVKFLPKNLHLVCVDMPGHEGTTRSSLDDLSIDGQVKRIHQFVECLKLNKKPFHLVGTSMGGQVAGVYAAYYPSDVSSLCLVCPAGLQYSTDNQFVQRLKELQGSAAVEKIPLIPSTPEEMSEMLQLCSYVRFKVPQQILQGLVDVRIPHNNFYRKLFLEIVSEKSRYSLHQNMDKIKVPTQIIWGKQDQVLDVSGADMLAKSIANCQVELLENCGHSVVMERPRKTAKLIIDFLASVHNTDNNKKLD
In short: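 Homogenates (40 μg) of HEK293 cells stably transfected with hABHD6 or hABHD12. Compound 10 μM preincubated 30 min at 37 °C, 500 rpm, in Tris/EDTA buffer with 0.1% fatty acid-free BSA, pH 7.6. Controls: WWL70 10 μM or THL 20 μM; DMSO vehicle. 2-OG 10 μM added for 5 min at 37 °C. Stopped with ice-cold CHCl3:MeOH; aqueous phase counted. No-enzyme blanks used; non-transfected HEK293 hydrolysis subtracted.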

[3] = Thermodynamic aqueous solubility of the compound by LC-MS/MS analysis; format: physicochemical; details: read-out: Therm_solubility
In short: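 Solid compound (1 mg) shaken overnight in 1 mL distilled water at room temperature. Suspension passed through a 0.45 μm nylon filter. Dissolved compound quantified in triplicate by UV/LC-MS or LC-MS/MS against a calibration curve of compound in methanol.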

[4] = Apparent permeability of the compound by PAMPA method; format: ADME
In short: (§1)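 Donor solution made from 1 mM DMSO stock diluted in 25 mM phosphate buffer pH 7.4 to 500 μM final. Filter coated with 1% (w/v) phosphatidylcholine in dodecane. Acceptor was 1:1 v/v DMSO/phosphate buffer. Sandwich incubated 5 h at room temperature. Compound in donor and acceptor wells quantified by UV/LC-MS.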

[5] = Permeability of the compound assessed as membrane retention rate by PAMPA method; format: ADME; in short: as §1
[6] = Metabolic stability in human liver microsome in presence of NADPH-regenerating system by UV/LC-MS analysis; format: ADME; details: microsomes
In short: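 Compound incubated 1 h at 37 °C with human liver microsomes (0.2 mg/mL) and an NADPH-regenerating system (NADPH 0.2 mM, NADP+ 1 mM, glucose-6-phosphate 4 mM, G6PDH 4 unit/mL, MgCl2 48 mM) in 25 mM phosphate buffer pH 7.4. Quenched with acetonitrile, then centrifuged. Parent and metabolites measured by UV/LC-MS. Percent unmetabolized obtained against reference solutions; three independent experiments.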

[7] = Stability in human plasma measured after 24 hrs by UV/LC-MS analysis; format: ADME, cell-free; details: read-out: Stability
In short: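 Compound (2 mM) incubated at 37 °C in pooled human plasma (55.7 mg protein/mL) with HEPES 25 mM, NaCl 140 mM, pH 7.4. Samples taken at 0–24 h and precipitated with cold acetonitrile. After centrifugation, supernatant analysed by UV/LC-MS. Three independent experiments.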

[8] = Toxicity in Tenebrio molitor coleoptera assessed as lethal dose measured for 7 days; details: time 7 day
In short: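 Tenebrio molitor beetles used within three days of metamorphosis. Compound dissolved in DMSO, 1 μL injected into the hemocoel between pronotum and elytron. Range-finding on 1 insect starting at 200 mg/kg. Dose then given to five insects with survival monitored 7 days, repeated until LD50 found, and confirmed in ten insects.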

SMILES	inhibition [1]	inhibition [2]	solubility thermodynamic [3] [µg/mL]	Papp [4] [×10⁻⁶ cm/s]	R% [5] [%]	Stability [6] [%]	remaining at 24 h [7] [%]	LD50 at 168 h [8] [mg/kg]
O=C(c1cccc(O)c1)N1CCC(Cc2ccc(F)c(Sc3cc(C(F)(F)F)ccn3)c2)CC1	Active	inactive						
O=C(c1cccc(O)c1)N1CCC(Cc2cccc(Sc3cc(C(F)(F)F)ccn3)c2)CC1	Active	inactive						
O=C(c1cc(O)ccc1F)N1CCN(Cc2cccc(Sc3cc(C(F)(F)F)ccn3)c2)CC1	Active	inactive	5.47 (≈ 11.1 µM)	1.33	3.2	98.51	> 99	300
O=C(c1cc(O)ccc1F)N1CCC(Cc2cccc(Sc3cc(C(F)(F)F)ccn3)c2)CC1	Active	inactive	0.00321 (≈ 0.00655 µM)	3.3	17.3	96.76	74.1	200
